Experimental findings from ChEMBL document CHEMBL1155806, “Inorganic polyhedral metallacarborane inhibitors of HIV protease: a new approach to overcoming antiviral resistance” (J Med Chem, 2008) are described below.

pKi: −log10 of the molar value.

The target of one test is Protease (Human immunodeficiency virus 1, UniProt Q9YQ12). The test can be described thus: Inhibition of wild-type HIV1 BH10 protease expressed in Escherichia coli by spectrophotometric assay. In a few lines:
(§1)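 Recombinant PR refolded from inclusion bodies and purified. 8-10 pmol enzyme in 1 mL 0.1 M sodium acetate pH 4.7, 0.3 M NaCl, 4 mM EDTA. Ki obtained by fitting the Williams–Morrison competitive inhibition equation.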

In test [1] the target is Human immunodeficiency virus type 1 protease (Human immunodeficiency virus 1, UniProt Q72874, A71V/I54V/I84V/L10I/L24I/L33F/L63P/M46L/V82A). The test can be described thus: Inhibition of HIV1 recombinant protease L10I/L24I/L33F/M46L/I54V/L63P/A71V/V82A/I84V mutant expressed in Escherichia coli by spectrophotometric assay. The procedure, abridged: as §1
A short description of test [2]: Ratio of Ki for HIV1 recombinant protease L10I/L24I/L33F/M46L/[…]/L63P/A71V/V82A/I84V mutant to Ki for wild-type HIV1 BH10 protease expressed in Escherichia coli. Details: species or system Human immunodeficiency virus 1.
Test [3] in a line: Ratio of Ki for HIV1 recombinant protease M46I/A71V/V82T/I84V mutant to Ki for wild-type HIV1 BH10 protease. Details: species or system Human immunodeficiency virus 1.
The nature of test [4]: Ratio of Ki for HIV1 recombinant protease V32I/I47A mutant to Ki for wild-type HIV1 BH10 protease. Details: species or system Human immunodeficiency virus 1.
Test [5] concerns the target Human immunodeficiency virus type 1 protease (Human immunodeficiency virus 1, UniProt Q72874, I47A/V32I). The test can be described thus: Inhibition of HIV1 recombinant protease V32I/I47A mutant expressed in Escherichia coli by spectrophotometric assay. The procedure, abridged: as §1
Test [6] in a line: Ratio of Ki for HIV1 recombinant protease L10F/L19I/K20R/L33F/E35D/M36I/R41K/F53L/I54V/L63P/H69K/A71V/T74P/I84V/L89M/L90M/I93L mutant to Ki for wild-type HIV1 BH10 protease. Details: species or system Human immunodeficiency virus 1.
The nature of test [7]: Ratio of Ki for HIV1 recombinant protease A71V/V82T/I84V mutant to Ki for wild-type HIV1 BH10 protease. Set-up: species or system Human immunodeficiency virus 1.
The target in test [8] is Human immunodeficiency virus type 1 protease (Human immunodeficiency virus 1, UniProt Q72874, A71V/I84V/M46I/V82T). Briefly: Inhibition of HIV1 recombinant protease M46I/A71V/V82T/I84V mutant expressed in Escherichia coli by spectrophotometric assay. In a few lines: as §1
The target in test [9] is Human immunodeficiency virus type 1 protease (Human immunodeficiency virus 1, UniProt Q72874, A71V/E35D/F53L/H69K/I54V/I84V/I93L/K20R/L10F/L19I/L33F/L63P/L89M/L90M/M36I/R41K/T74P). Briefly: Inhibition of HIV1 recombinant protease L10F/L19I/K20R/L33F/E35D/M36I/R41K/F53L/I54V/L63P/H69K/A71V/T74P/I84V/L89M/L90M/I93L mutant expressed in Escherichia coli by spectrophotometric assay. The procedure, abridged:
as §1

Test [10] in a line: Ratio of Ki for HIV1 recombinant protease L10I/I15V/E35D/N37S/R41K/I62V/L63P/A71V/G73S/L90M mutant to Ki for wild-type HIV1 BH10 protease. Details: species or system Human immunodeficiency virus 1.
Test [11] in a line: Ratio of Ki for HIV1 recombinant protease D30N/N88D mutant to Ki for wild-type HIV1 BH10 protease. Set-up: species or system Human immunodeficiency virus 1.
Test [12] addresses Human immunodeficiency virus type 1 protease (Human immunodeficiency virus 1, UniProt Q72874, A71V/I84V/V82T). Briefly: Inhibition of HIV1 recombinant protease A71V/V82T/I84V mutant expressed in Escherichia coli by spectrophotometric assay. In a few lines:
as §1

Test [13] concerns the target Human immunodeficiency virus type 1 protease (Human immunodeficiency virus 1, UniProt Q72874, A71V/E35D/G73S/I15V/I62V/L10I/L63P/L90M/N37S/R41K). Briefly: Inhibition of HIV1 recombinant protease L10I/I15V/E35D/N37S/R41K/I62V/L63P/A71V/G73S/L90M mutant expressed in Escherichia coli by spectrophotometric assay.
The target of test [14] is Human immunodeficiency virus type 1 protease (Human immunodeficiency virus 1, UniProt Q72874, D30N/N88D). The test can be described thus: Inhibition of HIV1 recombinant protease D30N/N88D mutant expressed in Escherichia coli by spectrophotometric assay. The procedure, abridged:
as §1

On to `CC(C)CN(C[C@@H](O)[C@H](Cc1ccccc1)NC(=O)O[C@H]1CCOC1)S(=O)(=O)c1ccc(N)cc1`, for which the results for the pKi (on Protease; in test [1]) were […] and 8.39, respectively.
On to `Cc1c(O)cccc1C(=O)N[C@@H](CSc1ccccc1)[C@H](O)CN1C[C@H]2CCCC[C@H]2C[C@H]1C(=O)NC(C)(C)C`, for which the pKi (usually the Ki on a negative log10 scale, so that one unit is a factor of ten) at Protease was 10.15.
Turning to `COC(=O)N[C@H](C(=O)N[C@@H](Cc1ccccc1)[C@@H](O)CN(Cc1ccc(-c2ccccn2)cc1)NC(=O)[C@@H](NC(=O)OC)C(C)(C)C)C(C)(C)C` [ATAZANAVIR], the Ki ratio in [2] was determined as 50; in test [3], 32; in [4] it was 7.1; in test [6] it was 2.3; in test [7], 9.4; in test [10], 3.2. Besides, the Ki ratio in test [11] worked out at 2.3. Besides, the pKi at Protease was 10.62; in test [1], 8.92; in test [5] it was 9.77; in test [8], 9.12; in [9], 10.27; in test [12] it was 9.64. Further, the pKi in test [13] is 10.12; in test [14] it was 10.26.
